Source: PubChem
Rows were chosen to be rich in hits. Some 1.9% of all compounds tested hit in one or more screens of this group.
NR2E3 ag-1 = agonists of human NR2E3 nuclear receptor; CHO-S Gal4-NCOR/VP16-NR2E3 two-hybrid, luciferase; AID 602229; 0.35% of 360,000 active; inhibition of corepressor binding, % at 3.98 µM;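 active means inhibition above the mean of all tested compounds plus 3 SD, cut at about 70% in these data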;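 further: 0% = DMSO with NR2E3 transfected cells and 100% = cells lacking NR2E3 construct; higher means lower luciferase signal from less NR2E3 corepressor binding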
Target sequence (Q9Y5X4 whole entry, looked up, the tested form may be a part): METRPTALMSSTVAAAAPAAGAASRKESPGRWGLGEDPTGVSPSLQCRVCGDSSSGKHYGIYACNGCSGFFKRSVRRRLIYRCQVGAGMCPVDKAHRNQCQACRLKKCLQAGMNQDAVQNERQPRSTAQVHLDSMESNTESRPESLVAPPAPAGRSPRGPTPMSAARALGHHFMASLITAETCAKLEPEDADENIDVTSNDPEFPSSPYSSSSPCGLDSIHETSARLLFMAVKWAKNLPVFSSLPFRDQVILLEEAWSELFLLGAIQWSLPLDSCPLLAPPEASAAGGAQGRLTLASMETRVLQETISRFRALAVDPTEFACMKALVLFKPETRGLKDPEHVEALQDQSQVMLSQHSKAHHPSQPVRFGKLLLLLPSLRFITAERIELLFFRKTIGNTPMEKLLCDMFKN
MT1-MMP act inh = inhibitors of human MT1-MMP activation; HT1080 RFP-PRO-GFP cells, GFP/RFP ratio fluorescence, overnight; percent of plate control window, DMSO zero; GFP/RFP ratio change, % at 20 µM; 0.061% of 360,000 active; AID 651647;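 active means GFP/RFP ratio change of at least 30% with cell ATP level not reduced by more than half and red fluorescence within 50% of control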
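Assay system: HT1080 RFP-PRO-GFP cells. Benchmarks: DMSO vehicle wells and RFP-L50D-GFP reporter cell wells. Times: overnight cell settling, then overnight compound exposure, 37 °C, 5% CO2. Compound: 20 µM single dose, 1% DMSO. Read-out basis: GFP/RFP fluorescence ratio.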
NR2E3 ag-2 = agonists of human nuclear receptor NR2E3. Q9Y5X4. GST-NR2E3/biotin-RetCOR TR-FRET, 1536-well. inhibition of corepressor binding, % at 4.78 µM. 0.12% of 320,000 active. AID 2300;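 active means percent inhibition above the cutoff of mean plus 3 SD of all tested compounds, set per screening campaign, cut at about 20% in these data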;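 further: 0% = DMSO wells and 100% = biotin wells as full block of FRET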
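Test system – NR2E3–RetCOR corepressor complex · Quantity – NR2E3 fusion 1.35 nM · Buffer or medium – Tris pH 7.5 · Incubation – Compound–protein incubation for 5 h at 4 °C · Technique – TR-FRET, Eu(K)-anti-GST donor, streptavidin-D2 acceptor, ex 340, em 617/671 nm · Evaluation – percent inhibition of 671/617 nm emission ratio versus biotin and DMSO controls · Plate – 1536-well format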
NR1D1 modulator = modulators of human Rev-erb alpha DNA binding; P20393; Rev-erbα–FITC-DNA binding, fluorescence polarization, 90 min; activity, % at 10 µM; 0.79% of 370,000 active;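 active means activity above about 14%, limit read from the data; passing the limit was not always enough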;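 further: 0% = DMSO wells with 35 nM protein and 100% = DMSO wells with 750 nM protein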
PG9 binder = PG9 antibody binding by small molecule; inhibition, % at 6.7 µM; AID 624416; TR-FRET gp120-PG9 antibody binding; 0.43% of 360,000 active; in the data active means inhibition above about 8.5%
SKN-1 block = inhibitors of C. elegans SKN-1; C. elegans VP596 Pgst-4::GFP/RFP ratio, acrylamide-induced, 24 h; inhibition, % at 21.8 µM; 0.49% of 360,000 active;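 active means interference check ratio from 0.5 to 1.5 plus GFP to RFP signal ratio inhibition reaching or exceeding a fixed threshold, cut at about 30% in these data, passing the limit was not always enough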
The depositor's hits bear a star.

`CCCCCCc1cc2cc(-c3nnc(-c4ccccc4O)o3)c(=O)oc2cc1O` gave NR2E3 ag-1 28, MT1-MMP act inh -475, NR2E3 ag-2 -2, NR1D1 modulator -20, PG9 binder -3 and SKN-1 block 57*.
`O=C(O)c1ccc(CSc2nc3ccccc3c(=O)n2-c2ccccc2)cc1` gave NR2E3 ag-1 -7, MT1-MMP act inh -2, NR2E3 ag-2 2, NR1D1 modulator -2, PG9 binder -4 and SKN-1 block -8.
O=C(Nc1cccc(-c2csc(Nc3ccccc3)n2)c1)c1ccccc1 was read as NR2E3 ag-1 -58, MT1-MMP act inh 5, NR2E3 ag-2 1, NR1D1 modulator -4, PG9 binder -1 and SKN-1 block 46*.
Screening Cc1ccc(-n2nnnc2-c2cnc(N3CCCC3)nc2C(F)(F)F)cc1 returned NR2E3 ag-1 9, MT1-MMP act inh -3, NR2E3 ag-2 -3, NR1D1 modulator 0, PG9 binder 2 and SKN-1 block 10.
`COc1ccc(S(=O)(=O)Nc2ccc3c(c2)C(=O)N([C@H](C)CO)C[C@H](C)[C@H](CN(C)C(=O)Nc2ccc(F)cc2)OCCCC[C@@H](C)O3)cc1` gave NR1D1 modulator -1 and PG9 binder 1.
CCc1ccc(/C=C2\SC(=S)N(CCCC(=O)Nc3ccccn3)C2=O)cc1 was read as NR2E3 ag-1 0, MT1-MMP act inh -6, NR2E3 ag-2 2, NR1D1 modulator -1, PG9 binder 0 and SKN-1 block 47*.
For CC(=O)Nc1ccc(S(=O)(=O)N(C)CC(=O)NNC(=O)c2cccs2)cc1 the results were NR2E3 ag-1 13, MT1-MMP act inh -3, NR1D1 modulator 3, PG9 binder -1 and SKN-1 block 42*.
`N#Cc1cncc(C#Cc2ccccc2)c1` gave NR2E3 ag-1 -29, MT1-MMP act inh -4, NR2E3 ag-2 0, NR1D1 modulator -4, PG9 binder -1 and SKN-1 block 61*.
Screening C[C@H]1C2CC(OC(=O)Nc3ccc(C(F)(F)F)cc3)C(C2)[C@H]2CCCCN21 (stereo not given in full) returned NR1D1 modulator 5.
COC(=O)c1cc2c(c3c4cc(C)ccc4n(S(=O)(=O)c4ccccc4)c13)C(=O)N(Cc1ccc(C(F)(F)F)cc1)C2 was read as NR1D1 modulator -3 and PG9 binder -3.
COc1ccc(Cc2c(-c3ccco3)nc3c(C)cc(Br)cn23)c(C)c1 was read as NR2E3 ag-1 -22, MT1-MMP act inh -6, NR1D1 modulator -2, PG9 binder 3 and SKN-1 block 48*.
COc1ccc(C(C(=O)NC2CCCC2)N(C(=O)c2snc(-c3ccc(F)cc3)c2N)c2ccc(F)cc2)cc1 (stereo not given) was read as NR2E3 ag-1 18, MT1-MMP act inh -1, NR2E3 ag-2 0, NR1D1 modulator -8, PG9 binder 3 and SKN-1 block 46*.
`CCOC(=O)N[C@@H](CC(C)C)C(=O)N1CCC[C@H]1C(=O)NCc1ccccc1` gave NR1D1 modulator -6 and PG9 binder 2.
For O=C1C=C(c2n[nH]nc2-c2ccccc2)C[C@@H](c2ccc(F)cc2)C1 the results were NR2E3 ag-1 -8, MT1-MMP act inh 2, NR1D1 modulator -5, PG9 binder 0 and SKN-1 block 8.
Screening COC(=O)[C@]12CCCCC=C1N(Cc1ccc(Cl)cc1Cl)C(=O)[C@H](CC(=O)NCc1ccc(OC)c(OC)c1)C2 returned NR2E3 ag-1 -26, MT1-MMP act inh 7, NR1D1 modulator -5, PG9 binder -2 and SKN-1 block -4.
`Brc1ccc(CSc2nnc(-c3ccco3)o2)cc1` gave NR2E3 ag-1 -53, MT1-MMP act inh 3, NR2E3 ag-2 -3, NR1D1 modulator 5, PG9 binder 1 and SKN-1 block 94*.
For Cn1c(=O)oc2cc(S(=O)(=O)NCCc3ccccc3)ccc21 the results were NR2E3 ag-1 13, MT1-MMP act inh 0, NR2E3 ag-2 -7, NR1D1 modulator -4, PG9 binder 1 and SKN-1 block 12.
